Data set [1] concerns Escherichia coli. Put plainly: Antibacterial activity against Escherichia coli ATCC 25922 assessed as inhibition of bacterial growth after 24 hrs by microbroth dilution method. Type of data set: functional. The method, boiled down: (§1)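 Bacterial inoculum set to 1×10^5 CFU with sterile saline. Test agents and reference drugs, from DMSO stocks, diluted in Mueller-Hinton broth to 512, 256, 128, 64, 32, 16, 8, 4, 2, 1 and 0.5 µg/mL. Inoculated dilutions incubated 37 °C for 24 h.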
Background: Broth dilution looks for growth in wells or tubes with falling amounts of substance.

Data set [2] has as its system Staphylococcus aureus. The data set is described as follows: Antibacterial activity against Staphylococcus aureus assessed as inhibition of bacterial growth after 24 hrs by microbroth dilution method. The data set is classed as functional. The method, boiled down:
as §1

For data set [3], the system named is Staphylococcus aureus. The data set is described as follows: Potency index, ratio of norfloxacin MIC to compound MIC for antibacterial activity against methicillin resistant staphylococcus aureus incubated for 24 hrs by microbroth dilution method. The data set is classed as functional.
The subject of data set [4] is Pseudomonas aeruginosa. The data set is described as follows: Antibacterial activity against Pseudomonas aeruginosa assessed as inhibition of bacterial growth after 24 hrs by microbroth dilution method. Type of data set: functional. The method, boiled down: as §1
For another data set, the system named is Enterococcus faecalis. The data set is described as follows: Antibacterial activity against Enterococcus faecalis assessed as inhibition of bacterial growth after 24 hrs by microbroth dilution method. Type of data set: functional. The method, boiled down: as §1
Data set [5] concerns Cell membrane. Put plainly: Disruption of membrane integrity in methicillin-reisitant Staphylococcus aureus assessed as increase in red fluorescence at 12 times MIC by PI-staining based fluorescence microscopy analysis. The procedure, abridged:
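Overnight MRSA cultures treated at 12× MIC, with 0.1% Triton X-100 as positive control and untreated cells as negative control. Cells washed once in 1× PBS and stained with 4.5 mM propidium iodide for 15 min at 37 °C. Imaged by fluorescence microscopy, 10× objective, green-light excitation.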

The test system of data set [6] is Staphylococcus aureus. Put plainly: Antibacterial activity against methicillin resistant Staphylococcus aureus assessed as inhibition of bacterial growth after 24 hrs by microbroth dilution method. Type of data set: functional. The method, boiled down:
(§2)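 Inoculum adjusted in sterile saline to 1×10^5 CFU. Compounds dissolved in DMSO as stock, then diluted in Mueller-Hinton broth as a two-fold series from 512 to 0.5 µg/mL (11 levels). Inoculated dilutions incubated at 37 °C for 24 h, and the MIC recorded.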

For another data set, the system named is Klebsiella pneumoniae. The data set is described as follows: Antibacterial activity against Klebsiella pneumoniae assessed as inhibition of bacterial growth after 24 hrs by microbroth dilution method. The data set is classed as functional. The procedure, abridged:
as §1

The next data set relates to Acinetobacter baumannii. Put plainly: Antibacterial activity against Acinetobacter baumannii assessed as inhibition of bacterial growth after 24 hrs by microbroth dilution method. The data set is classed as functional. The method, boiled down:
as §1

Data set [7] in a line: Cytotoxicity against human LO2 cells assessed as cell viability at 12.5 uM after 72 hrs by CCK8 assay. The note with it: read-out: Activity. Type of data set: cell-based, L02. The procedure, abridged: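 Normal human liver LO2 cells seeded at 3000/well and cultured 24 h. Compound added at 100 to 6.25 µM in PBS containing 1% DMSO, then incubated 72 h. CCK8 added for 2 h at 37 °C and absorbance read at 450 nm.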
(In general: Tetrazolium dyes change colour on reduction, which living cells bring about.)

Data set [8] in a line: Cytotoxicity against human HepG2 cells assessed as cell viability at 12 uM after 72 hrs by CCK8 assay. Type of data set: cell-based. The note with it: read-out: Activity.
Data set [9] concerns Pseudomonas aeruginosa. Put plainly: Antibacterial activity against Pseudomonas aeruginosa ATCC 27853 assessed as inhibition of bacterial growth after 24 hrs by microbroth dilution method. The data set is classed as functional. The procedure, abridged:
as §1

For data set [10], the system named is Escherichia coli. The data set is described as follows: Antibacterial activity against Escherichia coli assessed as inhibition of bacterial growth after 24 hrs by microbroth dilution method. The data set is classed as functional. The procedure, abridged:
as §1

Data set [11] deals with Staphylococcus aureus. Put plainly: Induction of ROS generation in methicillin-resistant Staphylococcus aureus after 6 hrs by DCFH-DA dye based fluorometric analysis. Type of data set: functional, organism-based. The method, boiled down:
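MRSA cells at 10^6 CFU/mL were exposed to increasing concentrations of compound for 6 h at 37 °C, then washed with PBS. They were loaded with 10 μM DCFH-DA for 30 min in the dark at 37 °C. DCF fluorescence was read at ex 485/em 528 nm and expressed as fold increase over untreated control cells.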

The test system of data set [12] is Staphylococcus aureus. The data set is described as follows: Antibacterial activity against Staphylococcus aureus ATCC 29213 assessed as inhibition of bacterial growth after 24 hrs by microbroth dilution method. The data set is classed as functional. The method, boiled down: as §2
Data set [13] deals with Calf thymus DNA. Put plainly: Binding affinity to calf thymus DNA assessed as DNA intercalation by measuring hypochromic shift by UV-visible absorption spectrophotometric method. The note with it: Bos taurus. Type of data set: nucleic-acid assay. The procedure, abridged:
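DNA held fixed while compound concentration was raised stepwise, in Tris-HCl buffer pH 7.4. UV-vis spectra recorded at room temperature in 1.0 cm quartz cells, monitoring the 260 nm DNA band. Binding constant came from a linear fit of A0/(A−A0) against 1/[compound]. DNA stock concentration was set by A260 (ε260 = 6600 L·mol−1·cm−1, per phosphate), with A260/A280 >1.8.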

Data set [14] concerns Calf thymus DNA. Put plainly: Binding affinity to calf thymus DNA assessed as DNA intercalation by neutral red dye based UV-visible spectroscopic method. The note with it: Bos taurus. Type of data set: nucleic-acid assay. The method, boiled down: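 Neutral red stock prepared in doubly distilled water and kept cool and dark. DNA stock concentration was set by A260 (ε260 = 6600 L·mol−1·cm−1, per phosphate), with A260/A280 >1.8. All solutions were in Tris-HCl pH 7.4. UV spectra were taken at room temperature in 1.0 cm quartz cells.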

For data set [15], the system named is Staphylococcus aureus. Put plainly: Antibacterial activity against Staphylococcus aureus ATCC 25923 assessed as inhibition of bacterial growth after 24 hrs by microbroth dilution method. Type of data set: functional. The method, boiled down:
as §1

Data set [16] relates to Cell membrane. Put plainly: Disruption of membrane integrity in methicillin-reisitant Staphylococcus aureus assessed as increase in fluorescence intensity at 12 times MIC measured within 50 mins by PI-staining based fluorescence analysis. The procedure, abridged: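 Overnight MRSA culture pelleted, washed and resuspended in 5 mM glucose/5 mM HEPES pH 7.4 (1:1). Compound at 12× MIC added to 2 mL suspension containing 10 µM propidium iodide. Fluorescence followed at ex 535/em 617 nm. Water-treated suspension served as control.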

Values after ≈ are worked out from the molar mass of the structure shown. Active and inactive are the calls of the source. The rule behind the calls is not given here.

On to `O=C1c2cccc(O)c2C(=O)c2c(O)cc(Cn3cnnn3)cc21`, for which the minimum inhibitory concentration (MIC) worked out at 64 µg/mL (≈ 199 µM) in the data set on Escherichia coli [1]; 16 µg/mL (≈ 49.6 µM) with Staphylococcus aureus [2]; 64 µg/mL (≈ 199 µM) in the data set with Pseudomonas aeruginosa [4]; 4 µg/mL (≈ 12.4 µM) with Enterococcus faecalis; 2 µg/mL (≈ 6.21 µM) in the data set on Staphylococcus aureus [6]; 32 µg/mL (≈ 99.3 µM) in the data set on Klebsiella pneumoniae. Besides, the MIC with Acinetobacter baumannii stood at 16 µg/mL (≈ 49.6 µM); in the data set with Pseudomonas aeruginosa [9], 16 µg/mL (≈ 49.6 µM); in the data set on Escherichia coli [10] it was 128 µg/mL (≈ 397 µM); with Staphylococcus aureus [12], 1 µg/mL (≈ 3.1 µM); in the data set with Staphylococcus aureus [15], 64 µg/mL (≈ 199 µM). In the data set with Staphylococcus aureus [3], the Ratio was 4. For the same compound, the result with Cell membrane [5], with Calf thymus DNA [13], with Calf thymus DNA [14] and with Cell membrane [16] was Active. Moreover, the viability at 72 h, 12.5 µM in data set [7] was > 60%. For the same compound, the viability at 72 h, 12 µM in data set [8] is > 50%. In the data set with Staphylococcus aureus [11], the result was inactive.

The term MIC denotes the least concentration at which growth counts as inhibited.

These data come from ChEMBL document CHEMBL4732030, “Aloe-emodin derived azoles as a new structural type of potential antibacterial agents: design, synthesis, and evaluation of the action on membrane, DNA, and MRSA DNA isomerase” (RSC Med Chem, 2021).
